In ChEMBL document CHEMBL4184322, “Coupling of an Acyl Migration Prodrug Strategy with Bio-activation To Improve Oral Delivery of the HIV-1 Protease Inhibitor Atazanavir” (J Med Chem, 2018):
≈ marks a conversion by molar mass, not a printed value.

Assays:
[1] = Half life of the compound in 0.1 N aqueous HCl at pH 1 at 37 degC after 24 hrs by UPLC method; type: physicochemical
[2] = Half life of the compound in acetate buffer at pH 4 at 37 degC after 24 hrs by UPLC method; type: physicochemical
[3] = Half life of the compound in phosphate buffer at pH 6.5 at 37 degC after 24 hrs by UPLC method; type: physicochemical
[4] = Half life of the compound in phosphate buffer at pH 7.4 at 37 degC after 24 hrs by UPLC method; type: physicochemical
[5] = Solubility of the compound in 0.1 N aqueous HCl at pH 1 at 25 degC by UPLC method; type: physicochemical
[6] = Solubility of the compound in acetate buffer at pH 4 at 25 degC by UPLC method; type: physicochemical
[7] = system: Rattus norvegicus; assay: Cmax in Sprague-Dawley rat assessed as atazanavir at 3 mg/kg, po equiv of atazanavir after 0.25 to 24 hrs by UPLC/MS/MS method; type: ADME, organism-based; design: dose 3 mg/kg, route oral; settings: in vivo
[8] = system: Rattus norvegicus; assay: Tmax in Sprague-Dawley rat assessed as atazanavir at 3 mg/kg, po equiv of atazanavir after 0.25 to 24 hrs by UPLC/MS/MS method; type: ADME, organism-based; settings: in vivo
[9] = system: Rattus norvegicus; assay: AUClast in Sprague-Dawley rat assessed as atazanavir at 3 mg/kg, po equiv of atazanavir after 0.25 to 24 hrs by UPLC/MS/MS method; type: ADME, organism-based; design: time upper 24 hr, dose 3 mg/kg, time lower 0.25 hr, route oral; settings: in vivo
[10] = system: Rattus norvegicus; assay: Oral bioavailability in Sprague-Dawley rat assessed as atazanavir at 3 mg/kg equiv of atazanavir after 0.25 to 24 hrs by UPLC/MS/MS method relative to atazanavir; type: ADME, organism-based; settings: in vivo
[11] = system: Rattus norvegicus; assay: Trough concentration in Sprague-Dawley rat assessed as atazanavir at 3 mg/kg, po equiv of atazanavir at 24 hrs by UPLC/MS/MS method; type: ADME, organism-based; settings: in vivo; for Cmin: BLD = below limit of detection; for concentration: read-out: Cmin
[12] = Half life in rat hepatocytes at 1 uM after 5 to 120 mins by UPLC-MS/MS method; type: ADME, cell-based, Hepatocyte
[13] = Half life in rat whole blood at 1 uM after 5 to 90 mins by UPLC-MS/MS method; type: ADME, tissue-based
[14] = Solubility of the compound in phosphate buffer at pH 6.5 at 25 degC by UPLC method; type: physicochemical
[15] = system: Rattus norvegicus; assay: Ratio of AUClast in Sprague-Dawley rat at 3 mg/kg, po equiv of atazanavir to AUC in Sprague-Dawley rat assessed as atazanavir at 3 mg/kg, po equiv of atazanavir; type: ADME, organism-based; settings: in vivo
[16] = Apparent permeability across apical to basolateral side in human Caco2 cells; type: ADME, cell-based; settings: Caco-2
[17] = Apparent permeability across basolateral to apical side in human Caco2 cells; type: ADME, cell-based; settings: Caco-2
[18] = Efflux ratio of apparent permeability across basolateral to apical over apical to basolateral side in human Caco2 cells; type: ADME, cell-based; settings: Caco-2
[19] = Trough concentration in Sprague-Dawley rat at 3 mg/kg, po at 24 hrs by UPLC/MS/MS method; type: ADME, organism-based; settings: in vivo, read-out: Cmin
[20] = system: Rattus norvegicus; assay: Cmax in Sprague-Dawley rat at 3 mg/kg, po after 0.25 to 24 hrs by UPLC/MS/MS method; type: ADME, organism-based; design: dose 3 mg/kg, route oral; settings: in vivo
[21] = Oral bioavailability in Sprague-Dawley rat at 3 mg/kg after 0.25 to 24 hrs by UPLC/MS/MS method; type: ADME, organism-based; settings: in vivo
[22] = Tmax in Sprague-Dawley rat at 3 mg/kg, po after 0.25 to 24 hrs by UPLC/MS/MS method; type: ADME, organism-based; settings: in vivo
[23] = system: Rattus norvegicus; assay: AUClast in Sprague-Dawley rat at 3 mg/kg, po after 0.25 to 24 hrs by UPLC/MS/MS method; type: ADME, organism-based; design: time 0.25-24 hr, dose 3 mg/kg, route oral; settings: in vivo
[24] = AUC (0 to 24 hrs) in famotidine treated Sprague-Dawley rat at 10 mg/kg, po by UPLC/MS/MS method; type: ADME, organism-based; design: dose 10 mg/kg, time < 24 hr, route oral; settings: in vivo
Summary of the method: (§1)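 Rat gastric-pH model: gastric pH raised with famotidine or lowered with pentagastrin before oral dosing […] as a suspension in 0.5% methyl cellulose / 99.5% water; plasma atazanavir (parent) AUC0–24 h determined.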

[25] = AUC (0 to 24 hrs) in pentagastrin treated Sprague-Dawley rat at 10 mg/kg, po by UPLC/MS/MS method; type: ADME, organism-based; design: dose 10 mg/kg, time < 24 hr, route oral; settings: in vivo; summary of the method: as §1
[26] = AUC (0 to 24 hrs) in Sprague-Dawley rat at 10 mg/kg, po by UPLC/MS/MS method; type: ADME, organism-based; design: dose 10 mg/kg, time < 24 hr, route oral; settings: in vivo
[27] = system: Rattus norvegicus; assay: Ratio of AUC in pentagastrin treated Sprague-Dawley rat at 10 mg/kg, po to AUC in famotidine treated Sprague-Dawley rat at 10 mg/kg, po; type: ADME, organism-based; settings: in vivo
Summary of the method: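 Oral suspension in 0.5% methyl cellulose / 99.5% water, given to rats whose gastric pH was modulated by pretreatment with pentagastrin or famotidine.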

[28] = system: Rattus norvegicus; assay: (§2) Cmax in Sprague-Dawley rat assessed as (2S,3S)-3-Amino-1-(2-((S)-2-((methoxycarbonyl)amino)-3,3-dimethylbutanoyl)-1-(4-(pyridin-2-yl)benzyl)hydrazinyl)4-phenylbutan-2-yl (S)-2-((Methoxycarbonyl)amino)-3,3-dimethylbutanoate Dihydrochloride at 3 mg/kg, po equiv of atazanavir after 0.25 to 24 hrs by UPLC/MS/MS method; type: ADME, organism-based; design: dose 3 mg/kg, route oral; settings: in vivo
[29] = system: Rattus norvegicus; assay: as §2, with “Tmax” for “Cmax”; type: ADME, organism-based; settings: in vivo
[30] = system: Rattus norvegicus; assay: as §2, with “AUClast” for “Cmax”; type: ADME, organism-based; design: time lower 0.25 hr, dose 3 mg/kg, time upper 24 hr, route oral; settings: in vivo
[31] = system: Rattus norvegicus; assay: Trough concentration in Sprague-Dawley rat assessed as (2S,3S)-3-Amino-1-(2-((S)-2-((methoxycarbonyl)amino)-3,3-dimethylbutanoyl)-1-(4-(pyridin-2-yl)benzyl)hydrazinyl)4-phenylbutan-2-yl (S)-2-((Methoxycarbonyl)amino)-3,3-dimethylbutanoate Dihydrochloride at 3 mg/kg, po equiv of atazanavir at 24 hrs by UPLC/MS/MS method; type: ADME, organism-based; settings: in vivo, read-out: Cmin
[32] = system: Rattus norvegicus; assay: AUC (0 to 24 hrs) in famotidine treated Sprague-Dawley rat assessed as atazanavir at 10 mg/kg, po equiv of atazanavir by UPLC/MS/MS method; type: ADME, organism-based; design: time < 24 hr, dose 10 mg/kg, route oral; settings: in vivo
Summary of the method: (§3)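 Rat gastric pH model. Gastric pH was modulated by pretreatment with either pentagastrin or famotidine. Dosing was oral as a suspension in 0.5% methyl cellulose / 99.5% water, with parent AUC0–24 h determined in each arm.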

[33] = system: Rattus norvegicus; assay: AUC (0 to 24 hrs) in pentagastrin treated Sprague-Dawley rat assessed as atazanavir at 10 mg/kg, po equiv of atazanavir by UPLC/MS/MS method; type: ADME, organism-based; design: dose 10 mg/kg, time < 24 hr, route oral; settings: in vivo; summary of the method: as §3
[34] = system: Rattus norvegicus; assay: AUC (0 to 24 hrs) in Sprague-Dawley rat assessed as atazanavir at 10 mg/kg, po equiv of atazanavir by UPLC/MS/MS method; type: ADME, organism-based; design: time < 24 hr, dose 10 mg/kg, route oral; settings: in vivo
[35] = system: Rattus norvegicus; assay: Oral bioavailability in Sprague-Dawley rat assessed as atazanavir at 3 mg/kg equiv of atazanavir after 0.25 to 24 hrs by UPLC/MS/MS method; type: ADME, organism-based; settings: in vivo

Row | half-life [1] | half-life [2] | half-life [3] | solubility [5] | solubility [6] | Cmax [7] | Tmax [8] | AUClast [9] | F [10] | Cmin [11] | half-life at 1 µM [12] | half-life at 1 µM [13] | solubility [14] | concentration [11] | Ratio AUC [15] | Papp A→B [16] | Papp B→A [17] | efflux ratio [18] | SMILES | further results
1 | > 500 h | 334 h | 6.6 h | > 1800 µg/mL | > 1500 µg/mL | 56 nM | 0.4 h | 0.083 µM·h | 4.3% | Bld | < 0.0833 h | 0.333 h | – | – | – | – | – | – | COC(=O)N[C@H](C(=O)NN(Cc1ccc(-c2ccccn2)cc1)C[C@H](OC(=O)[C@@H](NC(=O)OC)C(C)(C)C)[C@H](Cc1ccccc1)NC(=O)OCOC(=O)[C@@H](N)C(C)C)C(C)(C)C.Cl.Cl | half-life [4]: 1.8 h
2 | > 500 h | > 500 h | 120 h | > 1800 µg/mL | < 1 µg/mL | 180 nM | 1.3 h | 0.194 µM·h | 10.1% | – | < 0.0833 h | < 0.0833 h | < 1 µg/mL | 0.3 nM | 0.1 | – | – | – | COC(=O)N[C@H](C(=O)NN(Cc1ccc(-c2ccccn2)cc1)C[C@H](OC(=O)[C@@H](NC(=O)OC)C(C)(C)C)[C@H](Cc1ccccc1)NC(=O)OCc1oc(=O)oc1C)C(C)(C)C | –
3 | – | – | – | – | – | 10 nM | – | – | – | Bld | – | – | – | – | – | – | – | – | COC(=O)N[C@H](C(=O)N[C@@H](Cc1ccccc1)[C@H](CN(Cc1ccc(-c2ccccn2)cc1)NC(=O)[C@@H](NC(=O)OC)C(C)(C)C)OC(=O)[C@@H](N)C(C)C)C(C)(C)C.Cl.Cl | F [35]: 2.2%

The next lines start with the compound.

Row | SMILES | half-life [1] | half-life [2] | half-life [3] | solubility [5] | solubility [6] | Cmax [7] | Tmax [8] | AUClast [9] | F [10] | Cmin [11] | half-life at 1 µM [12] | half-life at 1 µM [13] | solubility [14] | concentration [11] | Ratio AUC [15] | Papp A→B [16] | Papp B→A [17] | efflux ratio [18] | further results
4 | COC(=O)N[C@H](C(=O)NN(Cc1ccc(-c2ccccn2)cc1)C[C@H](OC(=O)[C@@H](NC(=O)OC)C(C)(C)C)[C@H](Cc1ccccc1)NC(=O)OC(OC(=O)[C@H](N)C(C)C)C(C)C)C(C)(C)C.Cl.Cl (stereo partly specified) | > 500 h | > 500 h | 215 h | > 500 µg/mL | > 1430 µg/mL | 37 nM | 2.3 h | 0.167 µM·h | 8.7% | – | 0.883 h | > 2 h | 27 µg/mL | 0.3 nM | 50.5 | < 1.5 ×10⁻⁶ cm/s | 7.3 ×10⁻⁶ cm/s | > 5 | –
5 | COC(=O)N[C@H](C(=O)N[C@@H](Cc1ccccc1)[C@@H](O)CN(Cc1ccc(-c2ccccn2)cc1)NC(=O)[C@@H](NC(=O)OC)C(C)(C)C)C(C)(C)C [ATAZANAVIR] | > 500 h | > 500 h | > 500 h | 1690 µg/mL (≈ 2400 µM) | < 1 µg/mL | – | – | – | – | – | 0.467 h | > 2 h | < 1 µg/mL | – | – | – | 47 ×10⁻⁶ cm/s | > 31 | concentration at 24 h [19]: 0.25 nM; Cmax [20]: 266 nM; bioavailability [21]: 20%; Tmax [22]: 0.5 h; AUClast [23]: 0.384 µM·h; AUC(0-t) at 24 h [24]: 0.005 µM·h; AUC(0-t) at 24 h [25]: 2.46 µM·h; AUC(0-t) at 24 h [26]: 0.24 µM·h; Ratio AUC [27]: 492
6 | COC(=O)N[C@H](C(=O)NN(Cc1ccc(-c2ccccn2)cc1)C[C@H](OC(=O)[C@@H](NC(=O)OC)C(C)(C)C)[C@H](Cc1ccccc1)NC(=O)OC(OC(=O)[C@@H](N)C(C)C)C(C)C)C(C)(C)C.Cl.Cl (stereo partly specified) | > 500 h | > 500 h | 108 h | > 1100 µg/mL | 120 µg/mL | 310 nM | 1.7 h | 1.446 µM·h | 75.3% | – | 0.933 h | > 2 h | 10 µg/mL | 4.5 nM | 3.4 | < 1.5 ×10⁻⁶ cm/s | 11.4 ×10⁻⁶ cm/s | > 8 | Cmax [28]: 124 nM; Tmax [29]: 1.7 h; AUClast [30]: 0.579 µM·h; concentration [31]: 2 nM; AUC [32]: 1.275 µM·h; AUC [33]: 1.332 µM·h; AUC [34]: 2.093 µM·h
7 | COC(=O)N[C@H](C(=O)NN(Cc1ccc(-c2ccccn2)cc1)C[C@H](OC(=O)[C@@H](NC(=O)OC)C(C)(C)C)[C@@H](N)Cc1ccccc1)C(C)(C)C.Cl.Cl | 376 h | 334 h | 6.6 h | > 900 µg/mL | > 400 µg/mL | 8 nM | 0.4 h | 0.016 µM·h | 0.83% | Bld | 1.32 h | > 2 h | – | – | 4.9 | 2.3 ×10⁻⁶ cm/s | 34.8 ×10⁻⁶ cm/s | 15 | –
